ChEMBL document CHEMBL2034960, “Bryonolic acid transcriptional control of anti-inflammatory and antioxidant genes in macrophages in vitro and in vivo” (J Nat Prod, 2012)
Active and inactive are the calls of the source. The rule behind the calls is not given here.

Assays:
RAW264.7 [1] = assay: Antioxidant activity in LPS-stimulated mouse RAW264.7 cells assessed as induction of HO-1 mRNA expression at 100 uM after 20 hrs by RT-PCR analysis relative to control; format: functional
[2] = target: T1, Nuclear factor erythroid 2-related factor 2 (Mus musculus) (UniProt Q60795); assay: Induction of Nrf2-mediated GR mRNA expression in mouse RAW264.7 cells at 100 uM after 20 hrs by quantitative RT-PCR analysis relative to control; format: cell-based
T1 sequence (whole entry): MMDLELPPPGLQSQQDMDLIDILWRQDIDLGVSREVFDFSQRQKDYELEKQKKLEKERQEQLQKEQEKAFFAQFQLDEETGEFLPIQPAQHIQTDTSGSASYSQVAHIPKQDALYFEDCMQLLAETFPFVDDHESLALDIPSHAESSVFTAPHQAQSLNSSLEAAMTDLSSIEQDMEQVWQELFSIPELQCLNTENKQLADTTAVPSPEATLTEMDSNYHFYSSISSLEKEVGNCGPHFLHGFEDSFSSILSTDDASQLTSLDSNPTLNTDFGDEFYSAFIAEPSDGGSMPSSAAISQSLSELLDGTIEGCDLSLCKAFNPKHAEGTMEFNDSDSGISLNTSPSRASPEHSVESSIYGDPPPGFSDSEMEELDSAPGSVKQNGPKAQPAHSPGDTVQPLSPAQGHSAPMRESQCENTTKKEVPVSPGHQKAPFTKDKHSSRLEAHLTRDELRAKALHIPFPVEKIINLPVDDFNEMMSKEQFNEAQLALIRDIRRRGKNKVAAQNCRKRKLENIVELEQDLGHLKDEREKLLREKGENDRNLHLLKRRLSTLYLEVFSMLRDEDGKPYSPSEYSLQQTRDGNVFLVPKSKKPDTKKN

Mus musculus [3] = assay: Induction of HO1 […] expression in Nrf2-wild type C57BL/6 mouse liver at 500 mg/kg, ip measured after 8 hrs by immunoblot analysis
[4] = target: T1, Nuclear factor erythroid 2-related factor 2 (Mus musculus); assay: Induction of Nrf2-mediated HO1 […] expression in C57BL/6 mouse primary peritoneal macrophages after 48 hrs by immunoblot analysis
RAW264.7 [5] = assay: Antioxidant activity in LPS-stimulated mouse RAW264.7 cells assessed as induction of HO-1 protein expression after 24 hrs by immunoblot analysis; format: functional, cell-based
RAW264.7 [6] = assay: Antioxidant activity in mouse RAW264.7 cells assessed as induction of HO1 expression after 24 hrs by immunoblot analysis
Mus musculus [7] = assay: Induction of HO1 […] expression in Nrf2-knock out C57BL/6 mouse liver at 500 mg/kg, ip measured after 8 hrs by immunoblot analysis
[8] = target: T1, Nuclear factor erythroid 2-related factor 2 (Mus musculus); assay: Induction of nuclear translocation of Nrf2 in mouse RAW264.7 cells assessed as decrease in cytoplasmic fraction at 100 uM after 1 hr; format: cell-based
Procedure, shortened: (§1)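 RAW 264.7 macrophages treated with 50 or 100 μM compound for various times (1–4 h window examined). Cytoplasmic and nuclear fractions were separated and probed for Nrf2 by immunoblot. Translocation was scored as loss of cytoplasmic Nrf2 and nuclear accumulation relative to DMSO control.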

[9] = Solubility of the compound in DMSO; format: physicochemical
[10] = target: T1, Nuclear factor erythroid 2-related factor 2 (Mus musculus); assay: Induction of Nrf2-mediated NQO1 mRNA expression in mouse RAW264.7 cells at 100 uM after 24 hrs by quantitative RT-PCR analysis relative to control; format: cell-based
Procedure, shortened: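 RAW 264.7 cells (DMEM, 10% FBS, 37°C, 5% CO2) exposed to 100 μM compound for a series of time points without stated LPS activation. Total RNA isolated, converted to cDNA, and NQO1 quantified by TaqMan real-time RT-PCR using mouse-specific assays. Fold change versus control derived by the ΔΔCt relative quantification method (40 cycles, 95/60 °C).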

RAW264.7 [11] = assay: Antioxidant activity in mouse RAW264.7 cells assessed as induction of HO1 expression at 100 uM after 66 hrs by immunoblot analysis; format: functional, cell-based
RAW264.7 [12] = assay: Antiinflammatory activity in mouse RAW264.7 cells assessed as inhibition of LPS-induced iNOS protein expression at 50 to 100 uM by immunoblot analysis; format: functional, cell-based; conditions: TDE = time-dependent effect
RAW264.7 [13] = assay: Antiinflammatory activity in mouse RAW264.7 cells assessed as inhibition of LPS-induced nitric oxide production after 24 hrs by Griess method; format: functional, cell-based; conditions: RAW264.7, 24 h
RAW264.7 [14] = assay: Antioxidant activity in LPS-stimulated mouse RAW264.7 cells assessed as induction of HO-1 mRNA expression at 50 uM after 24 hrs by RT-PCR analysis; format: functional, cell-based
RAW264.7 [15] = assay: Cytotoxicity against mouse RAW264.7 cells at 1000 uM after 24 hrs by MTT assay; format: cell-based; conditions: raw264.7, 24 h
[16] = target: T1, Nuclear factor erythroid 2-related factor 2 (Mus musculus); assay: Induction of Nrf2-mediated HO1 […] expression in C57BL/6 mouse primary peritoneal macrophages at 10 uM after 48 hrs by immunoblot analysis
[17] = target: T1, Nuclear factor erythroid 2-related factor 2 (Mus musculus); assay: Induction of nuclear translocation of Nrf2 in mouse RAW264.7 cells assessed as decrease in cytoplasmic fraction at 100 uM after 1 to 4 hrs; format: cell-based; procedure, shortened: as §1
RAW264.7 [18] = assay: Antioxidant activity in mouse RAW264.7 cells assessed as induction of HO1 expression at 100 uM after 48 hrs by immunoblot analysis; format: functional, cell-based
[19] = target: T1, Nuclear factor erythroid 2-related factor 2 (Mus musculus); assay: Induction of Nrf2-mediated GCLC mRNA expression in mouse RAW264.7 cells at 100 uM after 20 hrs by quantitative RT-PCR analysis relative to control; format: cell-based
RAW264.7 [20] = assay: Antioxidant activity in LPS-stimulated mouse RAW264.7 cells assessed as induction of HO-1 protein expression at 100 uM after 24 hrs by immunoblot analysis; format: functional, cell-based
[21] = target: T1, Nuclear factor erythroid 2-related factor 2 (Mus musculus); assay: Induction of Nrf2-mediated NQO1 mRNA expression in mouse RAW264.7 cells at 100 uM after 16 to 20 hrs by quantitative RT-PCR analysis relative to control; format: cell-based
[22] = target: T1, Nuclear factor erythroid 2-related factor 2 (Mus musculus); assay: Induction of Nrf2-mediated HO1 mRNA expression in mouse RAW264.7 cells at 100 uM after 24 hrs by quantitative RT-PCR analysis relative to control; format: cell-based
RAW264.7 [23] = assay: Antiinflammatory activity in mouse RAW264.7 cells assessed as inhibition of LPS-induced iNOS […] expression at 50 uM after 24 hrs by immunoblot analysis; format: functional, cell-based
[24] = target: T1, Nuclear factor erythroid 2-related factor 2 (Mus musculus); assay: Induction of Nrf2-mediated CAT mRNA expression in mouse RAW264.7 cells at 100 uM after 20 hrs by quantitative RT-PCR analysis relative to control; format: cell-based
RAW264.7 [25] = assay: Antioxidant activity in LPS-stimulated mouse RAW264.7 cells assessed as induction of HO-1 mRNA expression at 100 uM after 4 hrs by RT-PCR analysis relative to control; format: functional

## CC1(C)[C@@H](O)CC[C@]2(C)C3=C(CC[C@@H]12)[C@@]1(C)CC[C@@]2(C)CC[C@@](C)(C(=O)O)C[C@H]2[C@]1(C)CC3 [BRYONOLIC ACID]
RAW264.7 [1]
  fold change (FC): 11.3
[2]
  fold change (FC): 1.5
Mus musculus [3]
  Activity: Active
[4]
  Activity: Dose-dependent effect
RAW264.7 [5]
  Activity: Dose-dependent effect
RAW264.7 [6]
  Activity: Dose-dependent effect
Mus musculus [7]
  Activity: inactive
[8]
  Activity: Active
[9]
  solubility: soluble
[10]
  Activity: Active
RAW264.7 [11]
  Activity: inactive
RAW264.7 [12]
  Activity: tde
RAW264.7 [13]
  IC50: 53.3 µM
RAW264.7 [14]
  Activity: Active
RAW264.7 [15]
  Activity: Toxic
[16]
  Activity: Active
[17]
  Activity: Active
RAW264.7 [18]
  Activity: Active
[19]
  fold change (FC): 1.8
RAW264.7 [20]
  Activity: Active
[21]
  Activity: Active
[22]
  Activity: Active
RAW264.7 [23]
  Activity: Active
[24]
  fold change (FC): 3.5
RAW264.7 [25]
  fold change (FC): 4.1
